Results taken from ChEMBL document CHEMBL1145149, “Functionalized pyrrolidines inhibit alpha-mannosidase activity and growth of human glioblastoma and melanoma cells” (J Med Chem, 2005).

Key:
[1] = Growth inhibition of glioblastoma cells (LN18) by the compound (100 uM) upon incubation for 24 hours using MTT assay; format: functional, Homo sapiens
In short: (§1)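 Human glioblastoma cells were kept in DMEM with 4.5 g/L glucose, 5% FCS and antibiotics, then plated for 24-72 h. They were exposed in fresh complete medium for 24, 48 or 72 h to 0, 100, 200 or 300 µM compound, with stocks in methanol/PBS 1:20. MTT at 0.2 mg/mL was present for the final 2 h. Formazan was dissolved in 0.1 N HCl/2-propanol and read at 540 nm. Readings were expressed relative to untreated cells. Triplicate wells.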

[2] = Growth inhibition of glioblastoma cells (LN18) by the compound (100 uM) upon incubation for 48 hours using MTT assay; format: functional, Homo sapiens; design: unit: %; in short: as §1
[3] = Growth inhibition of glioblastoma cells (LN18) by the compound (100 uM) upon incubation for 72 hours using MTT assay; format: functional, Homo sapiens; design: unit: %; in short: as §1
[4] = Growth inhibition of glioblastoma cells (LN18) by the compound (200 uM) upon incubation for 24 hours using MTT assay; format: functional, Homo sapiens; design: unit: %; in short: as §1
[5] = Growth inhibition of glioblastoma cells (LN18) by the compound (200 uM) upon incubation for 48 hours using MTT assay; format: functional, Homo sapiens; design: unit not given here; in short: as §1
[6] = Growth inhibition of glioblastoma cells (LN18) by the compound (200 uM) upon incubation for 72 hours using MTT assay; format: functional, Homo sapiens; design: unit not given here; in short: as §1
[7] = Growth inhibition of glioblastoma cells (LN18) by the compound (300 uM) upon incubation for 24 hours using MTT assay; format: functional, Homo sapiens; design: unit not given here; in short: as §1
[8] = Growth inhibition of glioblastoma cells (LN18) by the compound (300 uM) upon incubation for 48 hours using MTT assay; format: functional, Homo sapiens; design: unit: %; in short: as §1
[9] = Growth inhibition of glioblastoma cells (LN18) by the compound (300 uM) upon incubation for 72 hours using MTT assay; format: functional, Homo sapiens; design: unit not given here; in short: as §1
[10] = Growth inhibition of glioblastoma cells (LNZ 308 cell) by the compound (100 uM) upon incubation for 24 hours using MTT assay; format: functional, Homo sapiens; design: unit not given here; in short: as §1
[11] = Growth inhibition of glioblastoma cells (LNZ 308 cell) by the compound (100 uM) upon incubation for 48 hours using MTT assay; format: functional, Homo sapiens; design: unit not given here; in short: as §1
[12] = Growth inhibition of glioblastoma cells (LNZ 308 cell) by the compound (100 uM) upon incubation for 72 hours using MTT assay; format: functional, Homo sapiens; design: unit not given here; in short: as §1
[13] = Growth inhibition of glioblastoma cells (LNZ 308 cell) by the compound (200 uM) upon incubation for 24 hours using MTT assay; format: functional, Homo sapiens; design: unit: %; in short: as §1
[14] = Growth inhibition of glioblastoma cells (LNZ 308 cell) by the compound (200 uM) upon incubation for 48 hours using MTT assay; format: functional, Homo sapiens; design: unit: %; in short: as §1
[15] = Growth inhibition of glioblastoma cells (LNZ 308 cell) by the compound (200 uM) upon incubation for 72 hours using MTT assay; format: functional, Homo sapiens; design: unit: %; in short: as §1
[16] = Growth inhibition of glioblastoma cells (LNZ 308 cell) by the compound (300 uM) upon incubation for 24 hours using MTT assay; format: functional, Homo sapiens; design: unit not given here; in short: as §1
[17] = Growth inhibition of glioblastoma cells (LNZ 308 cell) by the compound (300 uM) upon incubation for 48 hours using MTT assay; format: functional, Homo sapiens; design: unit: %; in short: as §1
[18] = Growth inhibition of glioblastoma cells (LNZ 308 cell) by the compound (300 uM) upon incubation for 72 hours using MTT assay; format: functional, Homo sapiens; design: unit: %; in short: as §1
[19] = Growth inhibition of glioblastoma cells (LNZ 308) by the compound (200 uM) upon incubation for 24 hours using MTT assay; format: functional, Homo sapiens; in short: as §1
[20] = Growth inhibition of glioblastoma cells (LN18) by the compound (300 uM) after 24 hr using MTT assay; format: functional, Homo sapiens; in short: as §1
[21] = Growth inhibition of glioblastoma cells (LN18) by the compound (200 uM) upon incubation for 24 hr using MTT assay; format: functional, Homo sapiens; in short: as §1
[22] = Growth inhibition of glioblastoma cells (LN18) by the compound (300 uM) upon incubation for 48 hr using MTT assay; format: functional, Homo sapiens; in short: as §1
[23] = Growth inhibition of glioblastoma cells (LN18) by the compound (300 uM) upon incubation for 72 hr using MTT assay; format: functional, Homo sapiens; in short: as §1
[24] = Growth inhibition of glioblastoma cells (LNZ 308) by the compound (100 uM) upon incubation for 24 hours using MTT assay; format: functional, Homo sapiens; in short: as §1
[25] = Growth inhibition of glioblastoma cells (LNZ 308) by the compound (100 uM) upon incubation for 48 hours using MTT assay; format: functional, Homo sapiens; in short: as §1
[26] = Growth inhibition of glioblastoma cells (LNZ 308) by the compound (100 uM) upon incubation for 72 hours using MTT assay; format: functional, Homo sapiens; in short: as §1
[27] = Growth inhibition of glioblastoma cells (LNZ 308) by the compound (200 uM) upon incubation for 72 hours using MTT assay; format: functional, Homo sapiens; in short: as §1
[28] = Growth inhibition of glioblastoma cells (LNZ 308) by the compound (300 uM) upon incubation for 24 hours using MTT assay; format: functional, Homo sapiens; in short: as §1
[29] = Growth inhibition of glioblastoma cells (LNZ 308) by the compound (300 uM) upon incubation for 48 hours using MTT assay; format: functional, Homo sapiens; in short: as §1
[30] = Growth inhibition of glioblastoma cells (LNZ 308) by the compound (300 uM) upon incubation for 72 hours using MTT assay; format: functional, Homo sapiens; in short: as §1
[31] = Growth inhibition of glioblastoma cells (LNZ 308) by the compound (200 uM) upon incubation for 48 hours using MTT assay; format: functional, Homo sapiens; in short: as §1
[32] = target: T1, Alpha-mannosidase (Glycine max) (UniProt Q9SEH8); details: Prunus dulcis; 1 mM
T1 sequence (whole entry): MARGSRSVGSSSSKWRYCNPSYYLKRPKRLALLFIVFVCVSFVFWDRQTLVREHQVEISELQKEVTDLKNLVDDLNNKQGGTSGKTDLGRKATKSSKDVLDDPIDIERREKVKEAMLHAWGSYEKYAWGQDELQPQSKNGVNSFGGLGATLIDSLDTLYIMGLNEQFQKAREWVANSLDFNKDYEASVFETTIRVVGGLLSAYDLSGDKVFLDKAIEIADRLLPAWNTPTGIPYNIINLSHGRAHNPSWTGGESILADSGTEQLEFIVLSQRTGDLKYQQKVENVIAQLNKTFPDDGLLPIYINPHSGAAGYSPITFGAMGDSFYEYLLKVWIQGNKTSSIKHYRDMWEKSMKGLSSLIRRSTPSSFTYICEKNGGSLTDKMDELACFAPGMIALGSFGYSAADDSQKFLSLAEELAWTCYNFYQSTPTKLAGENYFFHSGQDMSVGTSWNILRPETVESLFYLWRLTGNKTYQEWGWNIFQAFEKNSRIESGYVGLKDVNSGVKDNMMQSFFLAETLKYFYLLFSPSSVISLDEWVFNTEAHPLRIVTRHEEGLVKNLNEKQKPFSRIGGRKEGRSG

Row | Compound | Growth inhibition [1] | Growth inhibition [2] | Growth inhibition [3] | Growth inhibition [4] | Growth inhibition [5] | Growth inhibition [6] | Growth inhibition [7] | Growth inhibition [8] | Growth inhibition [9] | Growth inhibition [10] | Growth inhibition [11] | Growth inhibition [12] | Growth inhibition [13] | Growth inhibition [14] | Growth inhibition [15] | Growth inhibition [16] | Growth inhibition [17] | Growth inhibition [18] | Growth inhibition [19] | also measured
1 | O=C(OCC(NC[C@H]1NC[C@H](O)[C@@H]1O)c1ccccc1)c1ccc(Br)cc1 (some centres not stated) | 5 | 17 | 31 | 67 | 48 | 68 | 92 | 95 | 97 | 11 | 15 | 24 | 60 | 33 | 56 | 87 | 78 | 96 |  | 
2 | O[C@H]1[C@@H](O)CN[C@@H]1CN[C@@H](COCc1cccc(F)c1)c1ccccc1 |  | 6 | 12 | 19 | 14 | 41 | 27 | 39 | 76 | 2 | 6 | 6 | 14 | 29 | 27 | 34 | 56 | 53 | 14 | 
3 | O=C(NCC(NC[C@H]1NC[C@H](O)[C@@H]1O)c1ccccc1)c1cccc(Br)c1 (some centres not stated) |  | 20 | 43 | 30 | 46 | 61 | 52 | 50 | 65 | 2 | 19 | 43 | 20 | 40 | 52 | 50 | 42 | 59 | 20 | 
4 | O=C(OCC(NC[C@H]1NC[C@H](O)[C@@H]1O)c1ccccc1)c1cccc(Br)c1 (some centres not stated) |  | 21 | 18 |  | 25 | 24 |  |  |  | 5 | 17 | 13 | 5 | 23 | 23 | 17 | 31 | 34 | 5 | Growth inhibition [20]: 16; Growth inhibition [21]: 10; Growth inhibition [22]: 29; Growth inhibition [23]: 36
5 | OC[C@H](NC[C@H]1NC[C@H](O)[C@@H]1O)c1ccccc1 | 13 | 16 | 15 | 19 | 26 | 12 | 22 | 23 | 22 |  |  |  |  |  |  |  |  |  | 8 | Growth inhibition [24]: 0; Growth inhibition [25]: 19; Growth inhibition [26]: 5; Growth inhibition [27]: 13; Growth inhibition [28]: 26; Growth inhibition [29]: 25; Growth inhibition [30]: 22; Growth inhibition [31]: 19
6 | O=C(OCC(NC[C@H]1NC[C@H](O)[C@@H]1O)c1ccccc1)c1ccc(F)cc1 (some centres not stated) |  | 5 | 4 | 22 | 16 | 14 | 20 | 24 | 31 | 4 | 10 | 8 | 16 | 18 | 24 | 21 | 17 | 32 | 16 | 
7 | O=C(OCC(NC[C@H]1NC[C@H](O)[C@@H]1O)c1ccccc1)c1ccccc1F (some centres not stated) |  | 7 | 3 | 17 | 10 | 14 | 26 | 8 | 15 | 0 | 6 | 0 | 18 | 15 | 17 | 23 | 18 | 26 |  | 
8 | OC[C@@H](NC[C@H]1NC[C@H](O)[C@@H]1O)c1ccccc1 | 0 |  |  | 17 |  |  | 7 |  |  |  |  |  |  |  |  |  |  |  | 4 | Growth inhibition [24]: 0; Growth inhibition [28]: 28; inhibition [32]: 55%
